From paper PMC12529337 (RSC Medicinal Chemistry, 2025)
Read-outs that look alike come from different tables or passages of the source. Each block holds one compound with its values, some of them ahead of it.

Legend:
MDA-MB-231 cells [1] = experiment: MTT assay, anticancer activity, MDA-MB-231; format: cell-based, human; conditions: for IC50: read-out: IC50 MDA-MB-231
MCF-7 cells = experiment: MTT assay, anticancer activity, MCF-7; format: cell-based, human; conditions: read-out: IC50 MCF-7
MCF-10A cells = experiment: MTT assay, normal counterpart MCF-10A; format: cell-based, human; conditions: read-out: IC50 MCF-10A, 72 h
[2] = system: ROS production in murine macrophages RAW 264.7; experiment: ROS production; format: cell-based; conditions: LPS; for ROS reduction: concentration not stated in text (5 or 10 μM); for antioxidant activity (ROS production): lower dosage (5 μM)
In short: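 RAW 264.7 cells received the same treatment as in the Griess assay: LPS 1 μg mL−1 plus test compound at 5 or 10 μM, 24 h, 1% FBS. NAC (5 × 103, 10 × 103, 20 × 103 μM) was the positive control. After PBS washing, H2DCFDA 25 μM was added for 40 min at 37 °C. Fluorescence was read at λex 485/λem 535. Results are % ROS from mean fluorescence of co-treated vs LPS-alone wells, three experiments in triplicate.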

[3] = biological target: T1, human topoisomerase I (hTopoI) (Homo sapiens, UniProt P11387); experiment: Human topoisomerase I relaxation assay; format: biochemical; conditions: for inhibition of hTopoI relaxation of supercoiled DNA: pHOT1, 1 h 37 °C, gel
T1 sequence (P11387 1-765): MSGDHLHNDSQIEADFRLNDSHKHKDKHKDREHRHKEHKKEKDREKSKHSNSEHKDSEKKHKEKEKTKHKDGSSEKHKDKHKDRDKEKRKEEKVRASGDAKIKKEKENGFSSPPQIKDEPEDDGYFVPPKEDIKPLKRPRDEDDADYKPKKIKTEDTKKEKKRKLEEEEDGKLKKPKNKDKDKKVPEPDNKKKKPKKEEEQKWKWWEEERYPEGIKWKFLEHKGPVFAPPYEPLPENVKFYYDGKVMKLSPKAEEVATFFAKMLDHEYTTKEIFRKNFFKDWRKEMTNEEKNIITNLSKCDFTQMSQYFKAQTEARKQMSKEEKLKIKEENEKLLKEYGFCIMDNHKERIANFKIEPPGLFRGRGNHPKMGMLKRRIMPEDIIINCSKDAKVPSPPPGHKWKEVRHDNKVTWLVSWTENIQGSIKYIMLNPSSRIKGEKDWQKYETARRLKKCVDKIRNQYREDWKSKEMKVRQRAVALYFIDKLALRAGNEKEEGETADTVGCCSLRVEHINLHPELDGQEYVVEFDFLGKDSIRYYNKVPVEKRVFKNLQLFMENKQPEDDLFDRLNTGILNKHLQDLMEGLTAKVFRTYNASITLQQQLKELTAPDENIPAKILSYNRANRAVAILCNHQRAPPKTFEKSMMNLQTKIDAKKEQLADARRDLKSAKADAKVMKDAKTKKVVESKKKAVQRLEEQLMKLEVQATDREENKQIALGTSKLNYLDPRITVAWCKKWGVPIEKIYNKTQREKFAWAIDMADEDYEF
In short: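 Recombinant human topoisomerase I (2 units) with 0.25 μg supercoiled pHOT1 plasmid as substrate. Test compound (in DMSO) at 0.001, 0.01, 0.1 and 1 μM; DMSO vehicle control. Incubated 1 h at 37 °C. Run on a 1% agarose gel in 1× TAE without ethidium bromide, then post-stained with EB ([…], 30 min), washed and viewed under UV.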

[4] = system: murine macrophages RAW 264.7; experiment: MTT test, cytotoxicity on RAW 264.7 macrophages; format: cell-based; conditions: for cytotoxicity toward RAW 264.7: 10 μM, 24 h
In short: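 RAW 264.7 cells were kept in high-glucose DMEM with 10% FBS at 37 °C and 5% CO2. Cells were seeded in 48-well plates and exposed for 24 h to varying test compound concentrations (in DMSO). Viability was measured by MTT and expressed as % of control. Three independent experiments were run in triplicate.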

[5] = system: NO production in murine macrophages RAW 264.7; experiment: NO production; format: cell-based; conditions: 24 h, LPS 1 μg/mL
In short: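 Plated RAW 264.7 cells were treated after 24 h with test compound (5 or 10 μM, in DMSO) plus LPS 1 μg mL−1 in 1% FBS medium for 24 h. Indomethacin (5, 10, 50 μM) was the positive control. Medium was mixed 1:1 with Griess reagent for 30 min at RT and A540 was read. Results are % NO vs LPS-only, three experiments in triplicate.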

[6] = system: iNOS expression in murine macrophages RAW 264.7; experiment: iNOS expression by immunofluorescence in RAW 264.7; format: cell-based; conditions: 5 μM, co-treated with LPS 1 μg/mL, 24 h
In short: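 On coverslips, RAW 264.7 cells received LPS 1 μg mL−1 with test compound (5 μM) or indomethacin (50 μM) in 1% FBS medium for 24 h. Cells were methanol-fixed (−20 °C, 15 min) and incubated overnight at 4 °C with anti-iNOS (1:100, 2% BSA), then Alexa Fluor 568 goat anti-mouse (1:500). DAPI 0.2 μg mL−1 was applied. Images taken at 40× were used for semi-quantitative fluorescence measurement, two independent experiments.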

MDA-MB-231 cells [7] = experiment: TUNEL assay, nuclear DNA damage; format: cell-based, human; conditions: 1 μM, 24 h
In short: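 MDA-MB-231 cells (DMEM/F12, 5% FBS) were grown on coverslips and treated for 24 h with 1 μM test compound in DMSO or with vehicle. Cells were PBS-washed, methanol-fixed (−20 °C, 15 min) and incubated with the one-step TUNEL (FITC) enzyme for 35 min at 37 °C in the dark. DAPI counterstain was 0.2 mg mL−1 for 10 min at RT. Imaging used fluorescence microscopy at 20× (490/515 nm; DAPI 350/460 nm), three independent experiments.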

[8] = MTT, mean ± SD, normal mammary epithelial cells

IC50 (MDA-MB-231 cells [1]; MTT, 72 h, mean ± SD): 20.6 ± 1.4 µM
IC50 (MCF-7 cells; MTT, 72 h, mean ± SD): 11.2 ± 0.6 µM
Compound: C[C@H](c1ccccc1)n1cc[n+](C)c1.[Ag][I] [(R)-AgL1, (R)-3-Methyl-1-(1-phenylethyl)-1H-imidazol-3-ium silver(I) iodide]
IC50 (MCF-10A cells; [8]): 72.8 ± 5.8 µM

IC50 (MDA-MB-231 cells [1]; MTT, 72 h, mean ± SD): 17.6 ± 1.7 µM
IC50 (MCF-7 cells; MTT, 72 h, mean ± SD): 9.7 ± 0.8 µM
Compound: C[C@H](c1ccccc1)n1cc[n+]([C@H](C)c2ccccc2)c1.[Cl][Ag] [(R)-AgL2, 1,3-Bis((R)-1′-phenylethyl)imidazolium silver(I) chloride]
IC50 (MCF-10A cells; [8]): 24.8 ± 1.7 µM
ROS reduction [2]: ~12%

IC50 (MDA-MB-231 cells [1]; MTT, 72 h, mean ± SD): 5.8 ± 0.5 µM
IC50 (MCF-7 cells; MTT, 72 h, mean ± SD): 6.8 ± 0.4 µM
inhibition of hTopoI relaxation of supercoiled DNA ([3]; 0.001 μM): partially
inhibition of hTopoI relaxation of supercoiled DNA ([3]; 0.01 μM): totally block
inhibition of hTopoI relaxation of supercoiled DNA ([3]; 0.1 μM): preserved
inhibition of hTopoI relaxation of supercoiled DNA ([3]; 1 μM): preserved
hTopoI inhibiting concentration, times lower than that of (S)-AuL1 ([3]; total inhibition 0.01 vs 1 μM): 100 times
Compound: C[C@H](c1ccccc1)n1cc[n+](C)c1.[Cl][Au] [(R)-AuL1, (R)-3-Methyl-1-(1-phenylethyl)-1H-imidazol-3-ium gold(I) chloride]
IC50 (MCF-10A cells; [8]): 2.1 ± 0.1 µM
cytotoxicity toward RAW 264.7 [4]: cytotoxic
reduction of NO production ([5]; 5 μM): about 18%

IC50 (MDA-MB-231 cells [1]; MTT, 72 h, mean ± SD): 6.9 ± 0.3 µM
IC50 (MCF-7 cells; MTT, 72 h, mean ± SD): 7 ± 0.6 µM
Compound: C[C@H](c1ccccc1)n1cc[n+]([C@H](C)c2ccccc2)c1.[Cl][Au] [(R)-AuL2, 1,3-Bis((R)-1′-phenylethyl)imidazolium gold(I) chloride]
IC50 (MCF-10A cells; [8]): 7.1 ± 0.5 µM
cytotoxicity toward RAW 264.7 [4]: cytotoxic
reduction of NO production ([5]; 5 μM): about 18%
antioxidant activity (ROS production) [2]: did not exert any antioxidant activity

IC50 (MDA-MB-231 cells [1]; Homo sapiens, MDA-MB-231, 72 h): 71 ± 6.8 µM
IC50 (MCF-7 cells; Homo sapiens, MCF7, 72 h): 34 ± 2.4 µM
Compound: C[C@H](c1ccccc1)n1cc[n+](C)c1 [(R)-P1, (R)-3-Methyl-1-(1-phenylethyl)-1H-imidazol-3-ium iodide]
IC50 (MCF-10A cells; Homo sapiens, MCF-10A): 40.3 ± 3.6 µM

IC50 (MDA-MB-231 cells [1]; Homo sapiens, MDA-MB-231, 72 h): > 100 µM
IC50 (MCF-7 cells; Homo sapiens, MCF7, 72 h): 58 ± 4.3 µM
Compound: C[C@H](c1ccccc1)n1cc[n+]([C@H](C)c2ccccc2)c1 [(R)-P2, 1,3-Bis((R)-1′-phenylethyl)imidazolium chloride]
IC50 (MCF-10A cells; Homo sapiens, MCF-10A): 28.2 ± 1.9 µM

IC50 (MDA-MB-231 cells [1]; MTT, 72 h, mean ± SD): 14.3 ± 1.2 µM
IC50 (MCF-7 cells; MTT, 72 h, mean ± SD): 4.2 ± 0.3 µM
Compound: C[C@@H](c1ccccc1)n1cc[n+]([C@@H](C)c2ccccc2)c1.[Cl][Ag] [(S)-AgL2, 1,3-Bis((S)-1′-phenylethyl)imidazolium silver(I) chloride]
IC50 (MCF-10A cells; [8]): 24 ± 1.1 µM
ROS reduction [2]: about 15%

IC50 (MDA-MB-231 cells [1]; MTT, 72 h, mean ± SD): 2.3 ± 0.1 µM
IC50 (MCF-7 cells; MTT, 72 h, mean ± SD): 1.8 ± 0.1 µM
Compound: C[C@@H](c1ccccc1)n1cc[n+]([C@@H](C)c2ccccc2)c1.[Cl][Au] [(S)-AuL2, 1,3-Bis((S)-1′-phenylethyl)imidazolium gold(I) chloride]
IC50 (MCF-10A cells; [8]): 5.3 ± 0.2 µM
cytotoxicity toward RAW 264.7 [4]: cytotoxic
intracellular iNOS expression vs LPS-treated cells [6]: net diminution
antioxidant activity (ROS production) [2]: did not exert any antioxidant activity

IC50 (MDA-MB-231 cells [1]; Homo sapiens, MDA-MB-231, 72 h): 87 ± 7.6 µM
IC50 (MCF-7 cells; Homo sapiens, MCF7, 72 h): > 100 µM
Compound: C[C@@H](c1ccccc1)n1cc[n+](C)c1 [(S)-P1, (S)-3-Methyl-1-(1-phenylethyl)-1H-imidazol-3-ium iodide]
IC50 (MCF-10A cells; Homo sapiens, MCF-10A): > 100 µM

IC50 (MDA-MB-231 cells [1]; Homo sapiens, MDA-MB-231, 72 h): 10.8 ± 1.1 µM
IC50 (MCF-7 cells; Homo sapiens, MCF7, 72 h): 16.3 ± 1.3 µM
Compound: C[C@@H](c1ccccc1)n1cc[n+]([C@@H](C)c2ccccc2)c1 [(S)-P2, 1,3-Bis((S)-1′-phenylethyl)imidazolium chloride]
IC50 (MCF-10A cells; Homo sapiens, MCF-10A): 28.8 ± 1.9 µM

Compound: N.N.[Cl][Pt][Cl] [Cisplatin, cisplatin, reference compound]
IC50 (MDA-MB-231 cells [1]; MTT, 72 h, mean ± SD): 29.5 ± 0.9 µM
IC50 (MCF-7 cells; MTT, 72 h, mean ± SD): 37.3 ± 1.2 µM
IC50 (MCF-10A cells; [8]): 79.4 ± 1.6 µM

Compound: COc1ccc2c(c1)c(CC(=O)O)c(C)n2C(=O)c1ccc(Cl)cc1 [Ind, indomethacin, reference compound]
reduction of NO production ([5]; 50 μM): about 26%

Compound: CC(=O)N[C@@H](CS)C(=O)O [NAC, N-acetyl-cysteine, reference compound]
residual viability vs LPS-treated cells ([4]; 5 × 10^3, 10 × 10^3 and 20 × 10^3 μM, data not shown): about 98.7%
reduction in ROS levels ([2]; 10 × 10^3 μM): about 25%
reduction in ROS levels ([2]; 20 × 10^3 μM): ~40%

IC50 (MDA-MB-231 cells [1]; MTT, 72 h, mean ± SD): 0.5 ± 0.1 µM
IC50 (MCF-7 cells; MTT, 72 h, mean ± SD): 1.7 ± 0.1 µM
inhibition of hTopoI relaxation of supercoiled DNA ([3]; 0.001 μM): no inhibition
inhibition of hTopoI relaxation of supercoiled DNA ([3]; 0.01 μM): partially
inhibition of hTopoI relaxation of supercoiled DNA ([3]; 0.1 μM): partially
inhibition of hTopoI relaxation of supercoiled DNA ([3]; 1 μM): totally inhibited
Compound: (S)-3-Methyl-1-(1-phenylethyl)-1H-imidazol-3-ium gold(I) chloride [(S)-AuL1]
IC50 (MCF-10A cells; [8]): 11.5 ± 0.5 µM
nuclear DNA damage (TUNEL green fluorescence) (MDA-MB-231 cells [7]): marked genomic DNA damage
reduction of NO production ([5]; 5 μM): about 33%
reduction of NO production ([5]; 10 μM): ~57%
intracellular iNOS expression vs LPS-treated cells [6]: net diminution
reduction of ROS production ([2]; 10 μM): ~32%

IC50 MDA-MB-231 (MDA-MB-231 cells [1]; MTT, 72 h, mean ± SD): totally inactive
IC50 (MDA-MB-231 cells [1]; MTT, 72 h, mean ± SD): > 100 µM
IC50 (MCF-7 cells; MTT, 72 h, mean ± SD): 7.5 ± 0.8 µM
Compound: (S)-3-Methyl-1-(1-phenylethyl)-1H-imidazol-3-ium silver(I) iodide [(S)-AgL1]
IC50 (MCF-10A cells; [8]): 77.1 ± 6.8 µM
